Measured values reported in ChEMBL document CHEMBL1759943, “Design and synthesis of novel enhanced water soluble hydroxyethyl analogs of combretastatin A-4” (Bioorg Med Chem Lett, 2011).
≈ marks a conversion by molar mass, not a printed value.

Tests used:
L1210 [1] = test: Antiproliferative activity against mouse L1210 cells after 72 hrs by MTT assay; format: functional, cell-based; details: L1210, 72 h
Procedure, shortened: (§1)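 Murine L1210 lymphoma and B16 melanoma cells in culture were given 72-h continuous exposure to compound, and viability was read by MTT assay. IC50 was taken as the readout.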

B16 = test: Antiproliferative activity against mouse B16 cells after 72 hrs by MTT assay; format: functional, cell-based; details: B16, 72 h; procedure, shortened: as §1
COLO 205 = test: Cytotoxicity against human COLO205 cells; format: functional
Mus musculus [2] = test: Toxicity in DBA2 mouse assessed as change in color and texture of kidney at 75 mg/kg, ip administered once daily on day 1, 5, 9, 13, 17; format: organism-based; design: dose 75 mg/kg, route intraperitoneal; details: in vivo
Procedure, shortened: (§2)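 Healthy, non-tumor-bearing female DBA2 mice given 75 mg/kg on days 1, 5, 9, 13 and 17. Toxicity was judged at the end of the experiment from body weight change, blood cell counts, and the gross color and texture of the kidneys, liver and spleen.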

MDA-MB-468 = test: Cytotoxicity against human MDA-MB-468 cells; format: functional
NCI-H322M = test: Cytotoxicity against human NCI-H322M cells; format: functional
HCT-116 = test: Cytotoxicity against human HCT116 cells; format: functional
MDA-MB-435 [3] = test: Ratio of EC50 for disruption of interphase microtubule organization in rat A10 cells to IC50 for human MDA-MB-435 cells; format: functional
MCF7 = test: Cytotoxicity against human MCF7 cells; format: functional
[4] = Cytotoxicity against human Hs 578T cells; format: functional
SN12C = test: Cytotoxicity against human SN12C cells; format: functional
ACHN = test: Cytotoxicity against human ACHN cells; format: functional
EKVX = test: Cytotoxicity against human EKVX cells; format: functional
Mus musculus [5] = test: Toxicity in DBA2 mouse assessed as change in body weight at 75 mg/kg, ip administered once daily on day 1, 5, 9, 13, 17; format: organism-based; design: dose 75 mg/kg, route intraperitoneal; details: in vivo; procedure, shortened: as §2
NCI-H23 = test: Cytotoxicity against human NCI-H23 cells; format: functional
SF-268 = test: Cytotoxicity against human SF268 cells; format: functional
PC-3 = test: Cytotoxicity against human PC3 cells; format: functional
[6] = Cytotoxicity against human RXF 393NL cells; format: functional
HOP-92 = test: Cytotoxicity against human HOP92 cells; format: functional
U-251 = test: Cytotoxicity against human U251 cells; format: functional
Mus musculus [7] = test: Toxicity in DBA2 mouse assessed as change in blood cell count at 75 mg/kg, ip administered once daily on day 1, 5, 9, 13, 17; format: organism-based; design: dose 75 mg/kg, route intraperitoneal; details: in vivo; procedure, shortened: as §2
SW-620 = test: Cytotoxicity against human SW620 cells; format: functional
HOP-62 = test: Cytotoxicity against human HOP62 cells; format: functional
NCI-H522 = test: Cytotoxicity against human NCI-H522 cells; format: functional
SK-MEL-5 = test: Cytotoxicity against human SK-MEL-5 cells; format: functional
NCI-H460 = test: Cytotoxicity against human NCI-H460 cells; format: functional
[8] = Aqueous solubility of the compound after 6 hrs; format: physicochemical
Procedure, shortened: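 Solubility was measured with a modified filter-plate protocol, assay maximum 500 µM. Each compound had its own standard curve, diluted into 80:20 aqueous buffer:acetonitrile at 5% DMSO (v/v) final. The aqueous sample was mixed 6 h and centrifuged. Supernatant absorbance gave concentration from the standard curve.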

DU-145 = test: Cytotoxicity against human DU145 cells; format: functional
M14 = test: Cytotoxicity against human M14 cells; format: functional
RPMI-8226 = test: Cytotoxicity against human RPMI8226 cells; format: functional
OVCAR-5 = test: Cytotoxicity against human OVCAR5 cells; format: functional
SK-MEL-28 = test: Cytotoxicity against human SK-MEL-28 cells; format: functional; details: SK-MEL-28, read-out: pGI50 (converted)
K562 = test: Cytotoxicity against human K562 cells; format: functional
OVCAR-4 = test: Cytotoxicity against human OVCAR4 cells; format: functional
HCT-15 = test: Cytotoxicity against human HCT15 cells; format: functional
KM12 = test: Cytotoxicity against human KM12 cells; format: functional
SF-295 = test: Cytotoxicity against human SF295 cells; format: functional
Mus musculus [9] = test: Toxicity in DBA2 mouse assessed as change in color and texture of liver at 75 mg/kg, ip administered once daily on day 1, 5, 9, 13, 17; format: organism-based; design: dose 75 mg/kg, route intraperitoneal; details: in vivo; procedure, shortened: as §2
LOX IMVI = test: Cytotoxicity against human LOXIMVI cells; format: functional
MDA-MB-231 = test: Cytotoxicity against human MDA-MB-231 cells; format: functional
MDA-MB-435 [10] = test: Cytotoxicity against human MDA-MB-435 cells; format: functional, cell-based
786-0 = test: Cytotoxicity against human 786-0 cells; format: functional
OVCAR-3 = test: Cytotoxicity against human OVCAR3 cells; format: functional
CAKI-1 = test: Cytotoxicity against human Caki1 cells; format: functional
NCI-H226 = test: Cytotoxicity against human NCI-H226 cells; format: functional; details: NCI-H226, read-out: pGI50 (converted)
CCRF-CEM = test: Cytotoxicity against human CCRF-CEM cells; format: functional
UACC-62 = test: Cytotoxicity against human UACC62 cells; format: functional
UO-31 = test: Cytotoxicity against human UO31 cells; format: functional
Mus musculus [11] = test: Toxicity in DBA2 mouse assessed as change in color and texture of spleen at 75 mg/kg, ip administered once daily on day 1, 5, 9, 13, 17; format: organism-based; design: dose 75 mg/kg, route intraperitoneal; details: in vivo; procedure, shortened: as §2
A498 = test: Cytotoxicity against human A498 cells; format: functional
MOLT-4 = test: Cytotoxicity against human MOLT4 cells; format: functional
NCI/ADR-RES = test: Cytotoxicity against human NCI/ADR-RES cells; format: functional
HCC 2998 = test: Cytotoxicity against human HCC2998 cells; format: functional
L1210 [12] = test: Antitumor activity against mouse L1210 cells xenografted in DBA2 mouse assessed as reduction in tumor volume at 75 mg/kg, ip administered once daily on day 1, 3, 5, 7, 9, 11, 13, 15, 17 measured on day 19 relative to control; format: functional; design: scale not given: the % may be the effect or the level left; details: route intraperitoneal
Procedure, shortened: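 Female DBA2 mice were inoculated with L1210 leukemia cells on the right flank. Compound was given ip at 75 mg/kg once on each of days 1, 3, 5, 7, 9, 11, 13, 15 and 17 after inoculation, in 100 µL injections; controls got vehicle alone. Tumor volume was compared with vehicle controls on day 19.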

UACC-257 = test: Cytotoxicity against human UACC257 cells; format: functional; details: UACC-257, read-out: pGI50 (converted)
BT-549 = test: Cytotoxicity against human BT549 cells; format: functional
A549 = test: Cytotoxicity against human A549 cells; format: functional
SK-OV-3 = test: Cytotoxicity against human SKOV3 cells; format: functional
HL-60 = test: Cytotoxicity against human HL60 cells; format: functional
A10 = test: Disruption of microtubule organization in rat A10 cells assessed as loss of interphase microtubules; format: functional, cell-based
IGROV-1 = test: Cytotoxicity against human IGROV1 cells; format: functional
SK-MEL-2 = test: Cytotoxicity against human SK-MEL-2 cells; format: functional
HT-29 = test: Cytotoxicity against human HT-29 cells; format: functional
OVCAR-8 = test: Cytotoxicity against human OVCAR8 cells; format: functional
TK-10 = test: Cytotoxicity against human TK10 cells; format: functional

## COc1cc(/C(=C/c2cccc([N+](=O)[O-])c2)C(C)O)cc(OC)c1OC (stereo unspecified)
L1210 [1]
  IC50: > 100000 nM
B16
  IC50: > 100000 nM

## COc1cc(/C(=C/c2ccccc2)C(C)O)cc(OC)c1OC (stereo unspecified)
L1210 [1]
  IC50: > 100000 nM
B16
  IC50: > 100000 nM

## COc1ccc(/C=C(/c2cc(OC)c(OC)c(OC)c2)C(C)O)cc1O (stereo unspecified)
COLO 205
  GI50: 27500 nM
Mus musculus [2]
  Activity: Non-toxic
MDA-MB-468
  GI50: 501 nM
NCI-H322M
  GI50: 3980 nM
HCT-116
  GI50: 479 nM
MDA-MB-435 [3]
  Ratio: 24
MCF7
  GI50: 389 nM
[4]
  GI50: 324 nM
SN12C
  GI50: 6610 nM
ACHN
  GI50: 575 nM
EKVX
  GI50: 5620 nM
Mus musculus [5]
  Activity: Non-toxic
NCI-H23
  GI50: 3720 nM
SF-268
  GI50: 1000 nM
PC-3
  GI50: 501 nM
[6]
  GI50: 324 nM
HOP-92
  GI50: 209 nM
U-251
  GI50: 575 nM
Mus musculus [7]
  Activity: Non-toxic
SW-620
  GI50: 363 nM
HOP-62
  GI50: 4070 nM
NCI-H522
  GI50: 457 nM
SK-MEL-5
  GI50: 417 nM
NCI-H460
  GI50: 490 nM
[8]
  solubility at 6 h: 479 µM (≈ 173 µg/mL)
DU-145
  GI50: 1450 nM
M14
  GI50: 631 nM
RPMI-8226
  GI50: 3470 nM
OVCAR-5
  GI50: 5620 nM
SK-MEL-28
  GI50: > 100000 nM
K562
  GI50: 550 nM
OVCAR-4
  GI50: 4270 nM
HCT-15
  GI50: 617 nM
L1210 [1]
  IC50: 4100 nM
KM12
  GI50: 389 nM
SF-295
  GI50: 1860 nM
Mus musculus [9]
  Activity: Non-toxic
LOX IMVI
  GI50: 891 nM
MDA-MB-231
  GI50: 2140 nM
MDA-MB-435 [10]
  GI50: 200 nM
  IC50: 880 nM
MDA-MB-435 [10]; read-out: pGI50 (converted)
  GI50: 229 nM
786-0
  GI50: 4170 nM
OVCAR-3
  GI50: 245 nM
CAKI-1
  GI50: 4570 nM
NCI-H226
  GI50: > 100000 nM
CCRF-CEM
  GI50: 2450 nM
UACC-62
  GI50: 468 nM
UO-31
  GI50: 2340 nM
B16
  IC50: 16100 nM
Mus musculus [11]
  Activity: Non-toxic
A498
  GI50: 759 nM
MOLT-4
  GI50: 4680 nM
NCI/ADR-RES
  GI50: 447 nM
HCC 2998
  GI50: 2820 nM
L1210 [12]
  Activity: 50%
UACC-257
  GI50: > 100000 nM
BT-549
  GI50: 813 nM
A549
  GI50: 3020 nM
SK-OV-3
  GI50: 1020 nM
HL-60
  GI50: 479 nM
A10
  EC50: 21200 nM
IGROV-1
  GI50: 851 nM
SK-MEL-2
  GI50: 692 nM
HT-29
  GI50: 4070 nM
OVCAR-8
  GI50: 1320 nM
TK-10
  GI50: 4070 nM

## COc1cc(/C(=C/c2ccc(Cl)cc2)C(C)O)cc(OC)c1OC (stereo unspecified)
L1210 [1]
  IC50: > 100000 nM
B16
  IC50: > 100000 nM

## COc1ccc(/C=C(/c2cc(OC)c(OC)c(OC)c2)C(C)O)cc1 (stereo unspecified)
L1210 [1]
  IC50: 3900 nM
B16
  IC50: 17500 nM

## COc1cc(/C=C(/c2cc(OC)c(OC)c(OC)c2)C(C)O)cc(OC)c1OC (stereo unspecified)
L1210 [1]
  IC50: 51500 nM
B16
  IC50: 84000 nM

## COc1cc(/C(=C/c2ccc([N+](=O)[O-])cc2)C(C)O)cc(OC)c1OC (stereo unspecified)
L1210 [1]
  IC50: > 100000 nM
B16
  IC50: > 100000 nM

## COc1cc(/C(=C/c2ccc(C)cc2)C(C)O)cc(OC)c1OC (stereo unspecified)
L1210 [1]
  IC50: 33500 nM
B16
  IC50: > 100000 nM

## COc1ccc(/C=C(/c2cc(OC)c(OC)c(OC)c2)C(C)O)cc1OC (stereo unspecified)
L1210 [1]
  IC50: 69000 nM
B16
  IC50: > 100000 nM

## COc1cc(/C(=C/c2ccc(Br)cc2)C(C)O)cc(OC)c1OC (stereo unspecified)
L1210 [1]
  IC50: > 100000 nM
B16
  IC50: > 100000 nM

## COc1ccc(OC)c(/C=C(/c2cc(OC)c(OC)c(OC)c2)C(C)O)c1 (stereo unspecified)
L1210 [1]
  IC50: > 100000 nM
B16
  IC50: > 100000 nM

## COc1cc(/C(=C/c2ccc(Cl)c(Cl)c2)C(C)O)cc(OC)c1OC (stereo unspecified)
L1210 [1]
  IC50: 18500 nM
B16
  IC50: 51500 nM

## COc1ccc(/C=C(/c2cc(OC)c(OC)c(OC)c2)C(C)O)cc1[N+](=O)[O-] (stereo unspecified)
L1210 [1]
  IC50: 67500 nM
B16
  IC50: > 100000 nM
